ChEMBL document CHEMBL1139901, “Synthesis of new plant growth regulator: N-(fatty acid) O-aryloxyacetyl ethanolamine” (Bioorg Med Chem Lett, 2007)

Tests used:
Brassica napus = assay: Stimulation of hypocotyls elongation in rape after 3 days; type: functional; set-up: concentration or dose not given beside the values
Procedure, shortened: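 Rape seeds were cultured at 25 °C in the dark. Hypocotyl length was measured after 3 days and compared with seeds treated with distilled water; two replicates.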

Cucumis sativus = assay: Stimulation of cytyledon expansion in cucumber after 3 days; type: functional; set-up: concentration or dose not given beside the values
Procedure, shortened: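 Soaked cucumber seeds were germinated on 0.7% agar for 3 days in the dark at 26 °C, and cotyledons of similar size were selected. Compound in DMF was dried onto 6-cm filter paper, then distilled water was added to give 10 mg/L. Ten cotyledons were cultured per dish under light (300 Lux, 26 °C). Percent increase was taken over the no-regulator control.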

Triticum aestivum = assay: Stimulation of coleoptiles growth in common wheat after 18 to 20 hrs; type: functional; set-up: concentration or dose not given beside the values
Procedure, shortened: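 Wheat coleoptile tips (5 mm) were soaked in distilled water for 1 h to remove endogenous hormone, then cut into 10 segments. Compound in DMF was dried onto 6-cm filter paper and placed in 0.01 mol/L phosphoric acid–citric acid buffer (pH 5) with 2% sucrose, giving 10 mg/L. Ten segments were cultured at 25 °C in the dark for 18–20 h. Length was compared with untreated segments; two replicates.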

[1] = Solubility in chloroform; type: physicochemical
[2] = Solubility in ethyl acetate solution; type: physicochemical
[3] = Solubility in ethanol; type: physicochemical

| SMILES | Activity (Brassica napus) [%] | Activity (Cucumis sativus) [%] | Activity (Triticum aestivum) [%] | Solubility [1] [g] | Solubility [2] [g] | Solubility [3] [g] |
| --- | --- | --- | --- | --- | --- | --- |
| CCCCCCCCCCCC(=O)NCCOC(=O)COc1ccc(Cl)cc1 | 71.8 | 2.9 | 16 |  |  |  |
| CCCCCCCCCCCCCCCCCC(=O)NCCOC(=O)COc1ccc(Cl)cc1Cl | 73.8 | 0.7 | 7.5 | 10.22 | 3.54 | 1.03 |
| CCCCCCCCCCCCCC(=O)NCCOC(=O)COc1ccc(Cl)cc1Cl | 68.1 | -0.1 | 8.9 |  |  |  |
| CCCCCCCCCCCC(=O)NCCOC(=O)COc1ccc(Cl)cc1Cl | 69 | 4 | 17.9 | 15.1 | 11 | 10.42 |
| CCCCCCCCCCCC(=O)NCCO |  |  |  | 1.76 | 0.38 | 9.14 |
| CCCCCCCCCCCCCCCCCC(=O)NCCOC(=O)COc1cccc(OC)c1 | -1.4 | -0.1 | 5 | 7.76 | 2.67 | 1.99 |
| CCCCCCCCCCCCCCCCCC(=O)NCCOC(=O)COc1ccccc1C | 57 | 5.7 | 0.7 | 53.97 | 8.27 | 3.08 |
| CCCCCCCCCCCC(=O)NCCOC(=O)COc1ccc(C)cc1 | 54.9 | 5.9 | 4.1 |  |  |  |
| CCCCCCCCCCCCCCCCCC(=O)NCCOC(=O)COc1ccc(Cl)cc1 | 71.8 | 6.3 | 5 | 4.37 | 1.54 | 1.88 |
| CCCCCCCCCCCCCCCCCC(=O)NCCOC(=O)COc1ccc(C)cc1 | 38.7 | 9.8 | 3.3 |  |  |  |
| CCCCCCCCCCCCCCCC(=O)NCCOC(=O)COc1ccc(Cl)cc1Cl | 67.3 | 3.5 | 17 |  |  |  |
| O=C(O)COc1ccc(Cl)cc1Cl [2,4-DICHLOROPHENOXYACETIC ACID] | 65.7 | 0.8 | 28.3 |  |  |  |
| CCCCCCCCCCCCCCCCCC(=O)NCCO [N-(2-HYDROXYETHYL)STEARAMIDE] | 35.3 | 6.2 | 2.1 | 0.16 | 0.03 | 0.34 |
